These results are taken from ChEMBL document CHEMBL2062479, “Synthesis and biological evaluation of derivatives of 2-{2-fluoro-4-[(2-oxocyclopentyl)methyl]phenyl}propanoic acid: nonsteroidal anti-inflammatory drugs with low gastric ulcerogenic activity” (J Med Chem, 2012).

Active and inactive are the calls of the source. No cut-off for these calls is given here.

Data set [1] addresses T1, Prostaglandin G/H synthase 2 (Homo sapiens) (UniProt P35354).
T1 sequence (whole entry): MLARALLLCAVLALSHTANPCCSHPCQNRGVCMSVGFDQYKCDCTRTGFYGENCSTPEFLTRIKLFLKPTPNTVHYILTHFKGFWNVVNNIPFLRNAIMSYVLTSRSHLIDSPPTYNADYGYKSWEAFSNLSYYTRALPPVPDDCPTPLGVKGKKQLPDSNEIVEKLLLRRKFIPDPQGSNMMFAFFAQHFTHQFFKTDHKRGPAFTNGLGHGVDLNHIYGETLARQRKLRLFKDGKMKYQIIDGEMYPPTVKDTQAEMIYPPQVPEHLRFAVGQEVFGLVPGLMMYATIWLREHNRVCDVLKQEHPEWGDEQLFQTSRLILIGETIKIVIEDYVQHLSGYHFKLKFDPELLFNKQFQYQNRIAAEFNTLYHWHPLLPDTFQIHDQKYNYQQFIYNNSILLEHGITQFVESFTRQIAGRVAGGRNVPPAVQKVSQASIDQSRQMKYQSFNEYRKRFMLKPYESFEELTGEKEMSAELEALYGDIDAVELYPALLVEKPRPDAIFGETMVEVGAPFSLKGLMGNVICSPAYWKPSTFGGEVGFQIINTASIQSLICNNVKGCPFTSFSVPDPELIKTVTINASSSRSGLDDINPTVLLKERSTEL
The experiment in a line: Inhibition of LPS-stimulated human whole blood COX-2 assessed as inhibition of PGE2 production at 10 uM by EIA. The procedure, abridged:
(§1)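 Human whole blood COX assay, with COX-1 and COX-2 read as prostaglandin biosynthesis. Relative inhibition (%) was taken at fixed test concentrations of 10 and 100 μM. Mean ± SEM, n = 3−6.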

Data set [2] has as its target T1, Prostaglandin G/H synthase 2 (Homo sapiens). The experiment in a line: Inhibition of LPS-stimulated human whole blood COX-2 assessed as inhibition of PGE2 production at 100 uM by EIA. The procedure, abridged:
as §1

For data set [3], the target named is T2, Prostaglandin G/H synthase 1 (Homo sapiens, UniProt P23219). The experiment in a line: Inhibition of human whole blood COX-1 assessed as inhibition of TXB2 production by EIA. The procedure, abridged: (§2)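 Human whole blood COX-1 and COX-2 assay run over a range of test concentrations. IC50 was fitted to a four-parameter logistic dose−response curve, and the COX-1/COX-2 ratio was computed from the two IC50 values. Mean ± SEM, n = 3−6.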
T2 sequence (P23219 whole entry): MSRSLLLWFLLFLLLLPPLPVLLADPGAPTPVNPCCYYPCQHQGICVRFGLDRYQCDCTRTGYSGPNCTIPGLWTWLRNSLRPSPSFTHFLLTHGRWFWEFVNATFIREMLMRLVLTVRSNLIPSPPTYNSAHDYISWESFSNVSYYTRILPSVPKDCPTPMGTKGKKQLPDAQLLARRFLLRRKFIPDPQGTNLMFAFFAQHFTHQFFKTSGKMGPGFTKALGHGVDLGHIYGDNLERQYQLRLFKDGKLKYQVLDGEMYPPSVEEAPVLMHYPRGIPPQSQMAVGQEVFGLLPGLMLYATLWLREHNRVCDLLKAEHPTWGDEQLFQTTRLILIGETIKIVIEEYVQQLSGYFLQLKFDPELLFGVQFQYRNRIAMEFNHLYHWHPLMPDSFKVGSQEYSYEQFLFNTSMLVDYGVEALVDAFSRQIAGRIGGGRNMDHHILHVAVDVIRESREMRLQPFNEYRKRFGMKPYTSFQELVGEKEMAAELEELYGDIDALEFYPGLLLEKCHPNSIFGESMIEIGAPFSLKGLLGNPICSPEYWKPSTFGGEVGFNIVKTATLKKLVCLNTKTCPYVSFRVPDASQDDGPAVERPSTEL

For data set [4], the target named is T3, Prostaglandin G/H synthase 2 (Homo sapiens, UniProt P35354).
T3 sequence (P35354 whole entry): T1 sequence (whole entry)
The experiment in a line: Inhibition of LPS-stimulated human whole blood COX-2 assessed as inhibition of PGE2 production by EIA. The procedure, abridged:
as §2

For another data set, the species on record is Homo sapiens. Nature of the data set: Selectivity index, ratio of IC50 for human COX1 to IC50 for human COX2. Summed up:
as §2

Data set [5] concerns Rattus norvegicus. Nature of the data set: Antiinflammatory activity against Wistar rat assessed as inhibition of carrageenan induced edema volume at 37.3 uM/kg, po administered 1 hr prior carrageenan-challenge measured after 3 hrs post challenge. It is filed as functional. The procedure, abridged:
(§3)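 Oral dose of 37.3 μM/kg. Carrageenan (1%) was injected intradermally into the left hindpaw 1 h later. Edema was measured 3 h and 6 h after challenge, and relative inhibition of the edema volume increase was calculated. Mean ± SEM, n = 3−6.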

Data set [6] has as its system Rattus norvegicus. The experiment in a line: Antiinflammatory activity against Wistar rat assessed as inhibition of carrageenan induced edema volume at 37.3 uM/kg, po administered 1 hr prior carrageenan-challenge measured after 6 hrs post challenge. The data set is classed as functional. The procedure, abridged:
as §3
For orientation: In the carrageenan paw model, swelling and tenderness develop within hours.

The test system of data set [7] is Rattus norvegicus. Nature of the data set: Toxicity in rat assessed as gastric ulcerogenic activity at 0.37 to 7.45 mM/kg, po measured after 8 hrs. It is filed as organism-based, Stomach. As to conditions: in vivo. The procedure, abridged:
(§4)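 Rats were given oral doses of 0.37, 0.75, 1.12, 1.86, 3.73 or 7.45 mM/kg. Stomachs were removed 8 h later and scored for hemorrhagic damage. Mean ± SEM, n = 3−6.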

Data set [8] has as its system Rattus norvegicus. The experiment in a line: Antiinflammatory activity against Wistar rat assessed as inhibition of carrageenan induced edema volume at 3.73 to 37.3 uM/kg, po administered 1 hr prior carrageenan-challenge measured after 3 to 6 hrs post challenge. It is filed as functional, organism-based. The procedure, abridged: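 Rats dosed orally at 3.73, 11.2 or 37.3 μM/kg. Carrageenan (1%) was injected intradermally into the left hindpaw 1 h after dosing. Footpad edema was measured 3 and 6 h after carrageenan, and relative inhibition of the edema volume increase was calculated. Mean ± SEM, n = 3−6.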

Data set [9] deals with Rattus norvegicus. Nature of the data set: Toxicity in rat assessed as gastric ulcerogenic activity at 7.45 mM/kg, po measured after 8 hrs. The data set is classed as organism-based, Stomach. The settings on record: in vivo, 7450 µM. Summed up:
as §4

The target in data set [10] is T2, Prostaglandin G/H synthase 1. Nature of the data set: Inhibition of human whole blood COX-1 assessed as inhibition of TXB2 production at 10 uM by EIA. The procedure, abridged: as §1
For data set [11] the target is unchanged. Nature of the data set: Inhibition of human whole blood COX-1 assessed as inhibition of TXB2 production at 100 uM by EIA. Summed up: as §1

As a reminder, the inhibition is the drop in the measured response relative to a control, in per cent. In general, IC50 refers to the point on the concentration scale where inhibition reaches its midpoint.

Regarding `CC(C(=O)O)c1ccc(NC2CCCC2)cc1F` (stereo not drawn), the inhibition in data set [1] was determined as 40.7%; in data set [2], 91.9%; in data set [10] it was 34.7%; in data set [11], 92%. Besides, the IC50 stood at 15.6 µM in data set [3] and 21.3 µM in data set [4]. In addition, in the data set listed under Homo sapiens, the Ratio IC50 was 0.7. Besides, the “inhibition (INH)” value is 45.5% in the data set with Rattus norvegicus [5] and 60.1% with Rattus norvegicus [6]. In addition, the Activity entry in the data set with Rattus norvegicus [7] and in the data set with Rattus norvegicus [9] was “Non-toxic” each time. For the same compound, the inhibition entry in the data set on Rattus norvegicus [8] was “Active”.

As for `CC(C(=O)O)c1ccc(OC2CCCC2)cc1F` (stereo not drawn), the inhibition in data set [1] was found to be 39.7%; in data set [2], 96.4%; in data set [10] it was 65%; in data set [11], 81.4%. Further, the IC50 in data set [3] is 3 µM; in data set [4], 26.3 µM. The Ratio IC50 in the data set filed under Homo sapiens was 0.1. Also, the “inhibition (INH)” value in the data set with Rattus norvegicus [5] was found to be 40.4%; in the data set on Rattus norvegicus [6], 51.9%. Besides, the Activity entry with Rattus norvegicus [7] and in the data set on Rattus norvegicus [9] was “Non-toxic” each time.
